Rows were chosen to be rich in hits. Some 1% of all compounds tested hit in one or more screens of this group.
IMP-1 inhibitor = inhibitors of Pseudomonas aeruginosa IMP-1 metallo-beta-lactamase; inhibition, % at 5.6 µM; AID 1556; purified IMP-1, nitrocefin hydrolysis, epi-absorbance fluorescence; 290,000 tested, 0.45% active;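 active means inhibition above the mean plus 3 SD of all compounds in the same screening run, cut at about 4.5% in these data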;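 further: 0% = IMP-1 with DMSO and 100% = DMSO wells lacking enzyme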
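Material – recombinant IMP-1 enzyme, purified · Amount – IMP-1 0.2 nM before substrate addition · Medium – HEPES buffer pH 7.1 with ZnSO4 and Brij 35 · Timing – 25 °C, 15 min preincubation, 25 min reaction · Measured by – plate fluorescence quenching by hydrolysis product, ex 480/em 530 nm · Read-out – percent enzyme inhibition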
PDI turbidity = PDI (human) enzyme inhibition; 350,000 tested, 0.052% active; inhibition, % at 10 µM; PDI insulin aggregation turbidity, A650, 90 min; AID 588391;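 active means mean inhibition across replicates of 30% or more, whatever share of single replicates reach that level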
PvdQ inh = P. aeruginosa PvdQ acylase inhibition; inhibition, % at 10 µM; 340,000 tested, 0.063% active; purified PvdQ acylase, fluorescence plate reader; in the data active means inhibition above about 30%, passing the limit was not always enough;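 further: 0% = vehicle neutral wells and 100% = reference inhibitor wells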
PglD DTNB = inhibitors of Campylobacter jejuni PglD acetyltransferase; purified PglD enzyme, DTNB colorimetric CoA detection; inhibition, % at 12.5 µM; 360,000 tested, 0.098% active; AID 602405; in the data active means inhibition above about 16%, passing the limit was not always enough
VIM-2 inh = inhibitors of Pseudomonas aeruginosa VIM-2 metallo-beta-lactamase; purified VIM-2, nitrocefin hydrolysis, epi-absorbance fluorescence; inhibition, % at 5.6 µM; 290,000 tested, 0.89% active; AID 1527;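 active means inhibition above the mean of all tested compounds plus 3 SD, cutoff set per screening run, cut at about 7.5% in these data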;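 further: red hydrolysis product quenches plate fluorescence so inhibitors raise well fluorescence; 0% = enzyme with DMSO and 100% = DMSO without enzyme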
ERp5 inh = inhibitors of human ERp5. Q15084. ERp5 insulin aggregation, absorbance 650 nm, 90 min. 350,000 tested, 0.05% active. AID 651711. inhibition, % at 9.99 µM;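 active means mean replicate inhibition above about 25%, with every replicate also reaching it, limit read from the data, passing the limit was not always enough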
Target sequence (Q15084 whole entry, looked up): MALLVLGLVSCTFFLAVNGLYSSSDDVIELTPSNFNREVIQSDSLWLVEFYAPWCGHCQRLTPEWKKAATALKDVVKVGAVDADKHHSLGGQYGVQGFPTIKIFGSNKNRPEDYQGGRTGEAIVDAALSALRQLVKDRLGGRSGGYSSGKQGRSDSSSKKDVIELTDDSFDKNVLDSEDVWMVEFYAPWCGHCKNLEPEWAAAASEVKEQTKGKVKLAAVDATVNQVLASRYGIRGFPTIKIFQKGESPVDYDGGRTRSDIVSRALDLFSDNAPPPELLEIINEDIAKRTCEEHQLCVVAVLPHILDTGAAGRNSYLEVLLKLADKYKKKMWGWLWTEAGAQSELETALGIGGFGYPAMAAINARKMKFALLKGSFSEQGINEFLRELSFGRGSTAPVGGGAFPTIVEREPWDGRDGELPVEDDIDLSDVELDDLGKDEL
PglD inh SP = blocks Campylobacter jejuni PglD acetyltransferase activity. inhibition, % at 20 µM. 320 tested, under 10 active. shares compounds with PglD DTNB. Purified C. jejuni PglD, DTNB absorbance 412 nm;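 active means mean inhibition across replicates of at least 20% with every single replicate also at 20% or more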;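 further: initial rate of CoA release by acetyl transfer from AcCoA to the UDP-4-amino sugar; 0% = median of neutral control wells and 100% = median of positive control wells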
* = called active by the depositor.

How did O=C(C[C@H]1CC[C@H]2[C@@H](COC[C@H](O)CN2Cc2cc(F)ccc2F)O1)N[C@@H]1CCN(Cc2ccccc2)C1 do in these assays?
PglD DTNB: -1; ERp5 inh: 1

Results for C[C@H]1CN([C@@H](C)CO)S(=O)(=O)c2ccc(C#Cc3ccccc3)cc2O[C@H]1CN(C)C(=O)Cc1ccccn1 ?
PglD DTNB: -3; ERp5 inh: 0

Results for CC(C(=O)N1CCCc2c1c(=O)oc1ccc(O)cc21)N1CCc2ccccc2C1 (stereo unspecified) ?
IMP-1 inhibitor: -3; PDI turbidity: 10; PvdQ inh: 2; PglD DTNB: 23*; VIM-2 inh: -4; PglD inh SP: 7

What do the screens show for `Nc1ccc(-c2cnc(-c3ccc(N)cc3)nc2)cc1`?
IMP-1 inhibitor: -3; PDI turbidity: 4; PvdQ inh: -8; PglD DTNB: 31*; VIM-2 inh: -4; PglD inh SP: 3

Results for CC(=O)N1CCN(c2ccc(Nc3nc(C)nc4c3oc3ccccc34)cc2)CC1 ?
PDI turbidity: 5; PvdQ inh: -8; PglD DTNB: 1

What do the screens show for `O=[N+]([O-])c1cccc(-c2n[nH]c(=S)n2-c2ccccc2)c1`?
IMP-1 inhibitor: -3; VIM-2 inh: -1

Results for Cc1cccc(Nc2nc(C)nc3c2oc2ccccc23)c1 ?
IMP-1 inhibitor: -1; PDI turbidity: 4; PvdQ inh: -12; PglD DTNB: 1; VIM-2 inh: 5; ERp5 inh: 2

How did COc1ccc(Cc2nc3ccc(C(=O)NCc4cccc(C)n4)cc3o2)cc1OC do in these assays?
PDI turbidity: 2; PglD DTNB: 0; ERp5 inh: -2

What do the screens show for `CCN=C1Sc2nc3ccc(OCC)cc3cc2CN1CCOC`?
IMP-1 inhibitor: 0; PDI turbidity: 7; PvdQ inh: 8; PglD DTNB: 21*; VIM-2 inh: -3; PglD inh SP: -1

What do the screens show for `CC(=O)NN1C(=O)c2ccc(Oc3ccc([N+](=O)[O-])cc3)cc2C1=O`?
IMP-1 inhibitor: -2; PDI turbidity: 18; PvdQ inh: 6; PglD DTNB: -2; VIM-2 inh: -4

How did C=CCNc1nc(Cl)nc(Nc2ccc(OCC)cc2)n1 do in these assays?
IMP-1 inhibitor: 1; PDI turbidity: 23; PvdQ inh: -9; PglD DTNB: 29*; VIM-2 inh: 2; ERp5 inh: 2; PglD inh SP: 3

How did COC(=O)NCc1cccc(CNC(=O)OC)c1 do in these assays?
IMP-1 inhibitor: -4; PDI turbidity: 7; PvdQ inh: 5; PglD DTNB: 30*; VIM-2 inh: -4; PglD inh SP: 2

Results for COc1cccc2cc(-c3nnc(-c4ccccc4)o3)c(=O)oc12 ?
IMP-1 inhibitor: -4; PDI turbidity: 10; PvdQ inh: 7; PglD DTNB: 21*; VIM-2 inh: -3; ERp5 inh: -1; PglD inh SP: 4

Results for O=Cc1ccc2cccnc2n1 ?
IMP-1 inhibitor: -6; PDI turbidity: -4; PvdQ inh: 3; VIM-2 inh: -2; ERp5 inh: 2

How did CCNC(=O)CC1C(=O)N(c2ccccc2)C(=O)N1Cc1ccc(OC)cc1 (stereo unspecified) do in these assays?
IMP-1 inhibitor: -3; PDI turbidity: -1; PvdQ inh: 5; PglD DTNB: 33*; VIM-2 inh: -4; PglD inh SP: 0

What do the screens show for `O=S(=O)(c1ccc(F)cc1)N1CCCC(CO)C1` (stereo unspecified)?
IMP-1 inhibitor: -1; PDI turbidity: -3; PvdQ inh: 3; PglD DTNB: 33*; VIM-2 inh: -3; PglD inh SP: -2

How did Cc1ccc(CN2[C@@H]3c4ccccc4C[C@@H]3OCCS2(=O)=O)cc1 do in these assays?
IMP-1 inhibitor: 0; PDI turbidity: 0; PvdQ inh: -29; PglD DTNB: 2; VIM-2 inh: -1; ERp5 inh: 0

What do the screens show for `O=C(NCCCN1CCN(c2cccc(Cl)c2)CC1)c1ccc(N2CCCC2=O)cc1`?
IMP-1 inhibitor: -3; PDI turbidity: -7; PvdQ inh: -2; PglD DTNB: 35*; VIM-2 inh: -1; PglD inh SP: 6

Source: PubChem BioAssay (several laboratories)
